# Reference: ChEMBL document CHEMBL1154284, “Antioxidant effects of xanthohumol and functional impact on hepatic ischemia-reperfusion injury” (J Nat Prod, 2009)
# pIC50: −log10 of the molar value. Activity calls are given as the source filed them. The calls are words filed in the database; no cut-off is given here.
# What was measured:
# [1] = Antioxidant activity assessed as superoxide radical anion scavenging activity after 100 secs by xanthine/xanthine oxidase method; format: functional
# In short: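 Cell-free chemiluminescence: 1 mM xanthine with test solution (5–80 μM), reaction started by injecting 1 mM luminol and 0.5 U/mL xanthine oxidase (stock concentrations). Light read for 100 s at 37 °C; output as RLU or area under the curve, relative to solvent control (100%); n = 9.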
# HEK293 [2] = test: Antioxidant activity in human HEK293 cells loaded with dihyfrofluresceindiacetate at 40 uM; format: functional
# In short: (§1)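 HEK 293 cells grown to 85–90% confluency, pretreated 2 h with compound (40 μM) or NAC (1 mM); 20 μM dihydrofluorescein diacetate loaded during final 30 min at 37 °C in dark; washed, then 1 mM H2O2 for 20 min. Fluorescence ex 485/em 535 nm versus corresponding controls; mean ± SEM, n = 4.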
# HEK293 [3] = test: Cytotoxicity against human HEK293 cells upto 10 to 300 uM after 3 hrs by MTT assay; format: cell-based; details: hek293, 3 h
# In short: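 HEK 293 cells near 85–90% confluency exposed 3 h to 10–300 μM; MTT added, 1 h at 37 °C; formazan dissolved in DMSO and absorbance read at 550 nm.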
# Liver [4] = test: Inhibition of ischemic and reperfusion-induced of GSH activity in Sprague-Dawley rat hepatic tissue at 26.6 mM before ischemic period by DTNB reduction assay; format: functional, tissue-based; details: 2.26 mM, in the assay text read “2.26 mM” for “26.6 mM”
# In short: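 Total glutathione in liver homogenate from perfused rat livers after cold ischemia/reperfusion, measured colorimetrically via DTNB reduction at 405 nm; normalized to Bradford protein; percent of untreated controls.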
# Liver [5] = test: Inhibition of ischemic and reperfusion-induced SOD activity in Sprague-Dawley rat hepatic tissue at 26.6 mM before ischemic period by pyragallol method; format: functional, tissue-based; details: 2.26 mM, in the assay text read “2.26 mM” for “26.6 mM”
# In short: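 Perfused rat livers (portal-vein pretreatment before 6 h cold ischemia, 150 min reperfusion). Tissue SOD activity by pyrogallol autoxidation method (one unit inhibits autoxidation 50%), normalized to Bradford protein, expressed as percent of untreated controls; mean ± SEM, n = 3.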
# Liver [6] = test: Inhibition of ischemic and reperfusion-induced oxidative stress in Sprague-Dawley rat hepatic tissue at 26.6 mM before ischemic period assessed as decrease in 8-isoprostane level; format: functional, tissue-based; details: 2.26 mM, in the assay text read “2.26 mM” for “26.6 mM”
# In short: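 Liver homogenates from perfused rat livers after cold ischemia/reperfusion; 8-isoprostane by competitive EIA with acetylcholinesterase conjugate, absorbance 412 nm; percent of untreated controls.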
# [7] = Inhibition of TNF-alpha-induced NF-kappaB activation expressed in human HEK293 cells preincubated for 2 hrs before TNFalpha challenge by leuciferase reporter gene assay; format: cell-based
# In short: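 HEK 293 cells transiently transfected (Ca2+-phosphate) with NF-κB-driven firefly luciferase plasmid, replated 1×10^5 cells/well, grown 16 h; preincubated 2 h with 5–60 μM, then 1 ng/mL TNF-α for 6 h; PDTC 50 μM positive control. Lysate luciferase read; solvent-treated = 100%; mean ± SEM, n = 3.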
# [8] = biological target: RAC-alpha serine/threonine-protein kinase (Rattus norvegicus) (UniProt P47196); test: Inhibition of AKt phosphorylation in Sprague-Dawley rat ischemic reperfusion treated hepatic tissue at 2.26 mM before ischemic period by Western blot analysis
# RAC-alpha serine/threonine-protein kinase (Rattus norvegicus), sequence (P47196 whole entry, the tested form may be a part): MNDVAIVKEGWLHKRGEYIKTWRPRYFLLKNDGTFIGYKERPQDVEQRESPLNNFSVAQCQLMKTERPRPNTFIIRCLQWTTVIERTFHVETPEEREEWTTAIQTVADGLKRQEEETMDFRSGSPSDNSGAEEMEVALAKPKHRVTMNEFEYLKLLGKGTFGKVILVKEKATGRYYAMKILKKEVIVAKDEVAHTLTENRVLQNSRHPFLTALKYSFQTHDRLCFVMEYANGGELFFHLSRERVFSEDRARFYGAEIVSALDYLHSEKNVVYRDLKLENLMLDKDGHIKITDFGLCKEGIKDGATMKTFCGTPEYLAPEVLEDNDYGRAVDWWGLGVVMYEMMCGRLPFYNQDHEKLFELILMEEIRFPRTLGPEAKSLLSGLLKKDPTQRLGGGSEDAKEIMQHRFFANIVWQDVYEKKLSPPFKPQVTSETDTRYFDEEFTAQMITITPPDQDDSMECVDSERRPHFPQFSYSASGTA
# In short: (§2)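 Rat livers given 2.26 mM or solvent via portal vein before 6 h cold ischemia and 150 min reperfusion. Western blot with antibodies to Bcl-xl or phospho-Akt (Ser-473, Thr-308), overnight at 4 °C, HRP secondary; β-actin loading control; densitometry; untreated livers as control; n = 3.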
# [9] = biological target: Bcl-2-like protein 1 (Rattus norvegicus) (UniProt P53563); test: Reduction of Bcl-xl level in Sprague-Dawley rat ischemic-reperfused hepatic tissue at 2.26 mM treated before ischemic period by Western blot analysis; format: functional; in short: as §2
# Bcl-2-like protein 1 (Rattus norvegicus), sequence (P53563 whole entry, the tested form may be a part): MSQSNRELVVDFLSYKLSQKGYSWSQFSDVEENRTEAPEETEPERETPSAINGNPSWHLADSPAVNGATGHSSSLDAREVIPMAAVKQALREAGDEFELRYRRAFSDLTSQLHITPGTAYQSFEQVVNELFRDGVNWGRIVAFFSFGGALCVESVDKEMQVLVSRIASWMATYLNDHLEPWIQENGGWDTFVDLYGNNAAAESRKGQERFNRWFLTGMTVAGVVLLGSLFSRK
# [10] = biological target: T1, Caspase-3 (Rattus norvegicus) (UniProt P55213); test: Induction of caspase 3 in Sprague-Dawley rat ischemic-reperfused hepatic tissue assessed as generation of free fluorescent 7-amino-4-trifluoro-methylcoumarin at 2.26 mM treated before ischemic period
# T1 sequence (whole entry): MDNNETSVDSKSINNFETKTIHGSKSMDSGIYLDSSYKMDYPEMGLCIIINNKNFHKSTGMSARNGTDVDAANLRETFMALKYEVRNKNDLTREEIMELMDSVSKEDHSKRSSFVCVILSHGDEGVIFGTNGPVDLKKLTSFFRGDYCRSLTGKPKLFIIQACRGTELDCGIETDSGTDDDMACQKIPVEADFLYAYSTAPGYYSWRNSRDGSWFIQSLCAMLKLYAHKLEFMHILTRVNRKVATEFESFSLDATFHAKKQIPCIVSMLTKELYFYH
# In short: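 Isolated perfused rat livers (2.26 mM or solvent into portal vein, 6 h 4 °C cold ischemia, 150 min reperfusion). Tissue extracts incubated with Ac-DEVD-AFC; AFC fluorescence ex 385/em 505 nm; untreated livers set as 1; mean ± SEM, n = 3.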
# Liver [11] = test: Effect on ischemic and reperfusion-induced injury in Sprague-Dawley rat hepatic tissue at 2.26 mM before ischemic period assessed as ALT level; format: functional, tissue-based; details: Sprague-Dawely
# In short: (§3)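 Male Sprague–Dawley rats (200–240 g) livers perfused with Krebs–Henseleit buffer pH 7.4, 37 °C; 2.26 mM compound or solvent injected via portal vein before 6 h cold ischemia at 4 °C; reperfused 150 min at 37 °C. Perfusate ALT, AST, LDH measured over time on clinical analyzer at 37 °C; mean ± SEM, n = 3.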
# Liver [12] = test: Effect on ischemic and reperfusion-induced injury in Sprague-Dawley rat hepatic tissue at 2.26 mM before ischemic period assessed as AST level; format: functional, tissue-based; details: Sprague-Dawely; in short: as §3
# Liver [13] = test: Effect on ischemic and reperfusion-induced injury in Sprague-Dawley rat hepatic tissue at 2.26 mM before ischemic period assessed as LDH level; format: functional, tissue-based; details: Sprague-Dawely; in short: as §3
# HEK293 [14] = test: Antioxidant activity in human HEK293 cells loaded with dihyfrofluresceindiacetate at 1 mM; format: functional; in short: as §1
# Rattus norvegicus = species on record: Rattus norvegicus; test: Inhibition of ischemia-reperfusion-induced NF-kappaB binding activity in Sprague-Dawley rat liver at 2.26 mM treated prior to ischemic reperfusion by EMSA
structure (smiles),measurement,setting,value
COc1cc(O)c(CC=C(C)C)c(O)c1C(=O)/C=C/c1ccc(O)cc1 [XANTHOHUMOL],pIC50,[1],4.82
same,Activity,HEK293 [2],71.9%
same,Activity,HEK293 [3],Non-toxic
same,inhibition,Liver [4],Active
same,inhibition,Liver [5],Active
same,inhibition,Liver [6],Active
same,pIC50,[7],4.46
same,inhibition,[8],Active
same,Activity,[9],Active
same,Activity,[10],Active
same,Activity,Liver [11],inactive
same,Activity,Liver [12],inactive
same,Activity,Liver [13],inactive
same,Activity,HEK293 [14],46.2%
same,inhibition,Rattus norvegicus,Active
